Legend:
K562 [1] = assay: Inhibitory activity against K562 human chronic myelogenous leukemia cell line using MTT assay after 5 days incubation of the compound; format: functional, cell-based; conditions: K562, 120 h
Procedure, shortened: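 K562 cells exposed to drug for 5 days at 37 °C; growth read by MTT assay. IC50 taken as concentration giving 50% inhibition of cell growth.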

K562 [2] = assay: Effect on G0-G1 phase of the cell cycle by flow cytometry; format: functional, Homo sapiens
Procedure, shortened: (§1)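 Cell-cycle phase distribution measured by flow cytometry in drug-treated cells, compared with untreated control.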

K562 [3] = assay: Effect on G2/M phase of the cell cycle by flow cytometry; format: functional, Homo sapiens; procedure, shortened: as §1
K562 [4] = assay: Effect on S phase of the cell cycle by flow cytometry; format: functional, Homo sapiens; procedure, shortened: as §1
Tubulin alpha chain = Tubulin alpha chain (Sus scrofa, UniProt P02550); assay: Concentration that cause a 50% inhibition in tubulin assembly as measured by an increase in turbidity using microtubule assembly assay
Tubulin = Tubulin (Sus scrofa, UniProt P02554+P02550); assay: Ability to inhibit the binding of [3H]colchicine to porcine tubulin; format: protein assay

Sequence of Tubulin alpha chain (P02550 whole entry, looked up): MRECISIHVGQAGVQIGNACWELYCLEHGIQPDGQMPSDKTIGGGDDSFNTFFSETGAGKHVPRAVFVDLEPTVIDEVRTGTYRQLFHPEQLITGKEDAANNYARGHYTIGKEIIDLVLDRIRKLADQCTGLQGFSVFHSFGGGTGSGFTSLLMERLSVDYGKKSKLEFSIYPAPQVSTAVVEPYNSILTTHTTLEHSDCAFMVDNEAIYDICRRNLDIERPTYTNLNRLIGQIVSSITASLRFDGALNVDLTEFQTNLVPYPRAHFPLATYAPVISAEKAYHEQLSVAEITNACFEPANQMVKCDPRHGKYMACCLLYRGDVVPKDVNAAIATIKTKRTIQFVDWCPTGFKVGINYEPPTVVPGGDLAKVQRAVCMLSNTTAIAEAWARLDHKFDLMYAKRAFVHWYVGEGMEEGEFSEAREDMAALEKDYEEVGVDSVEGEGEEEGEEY

Row | IC50 (K562 [1]) | IC50 (Tubulin alpha chain) | IC50 (Tubulin) | SMILES | Activity (K562 [2]) | Activity (K562 [3]) | Activity (K562 [4])
1 | 0.05 µM | 22 µM | 60 µM | COc1ccc(/C=C2\Oc3c(cc(OC)c(OC)c3OC)C2=O)cc1O | 17 | 69 | 14
2 | 9.7 µM | > 50 µM | – | COc1cc2c(c(OC)c1OC)O/C(=C\c1ccc(O)c(O)c1)C2=O | 45 | 39 | 16
3 | > 50 µM | > 50 µM | – | COc1ccc(/C=C2\Oc3cc(OC)c(OC)c(OC)c3C2=O)cc1F | – | – | –
4 | 0.83 µM | – | – | COc1ccc(-c2cc(=O)c3cc(OC)c(OC)c(OC)c3o2)cc1 | – | – | –
5 | 0.15 µM | – | – | COc1cc2c(c(OC)c1OC)O/C(=C\c1cc(F)c(OC)c(F)c1)C2=O | – | – | –
6 | 0.15 µM | – | – | COc1ccc(/C=C2\Oc3c(cc(OC)c(OC)c3OC)C2=O)cc1 | – | – | –
7 | > 50 µM | > 50 µM | – | COc1ccc(-c2cc(=O)c3c(OC)c(OC)c(OC)cc3o2)cc1F | – | – | –
8 | 18 µM | > 50 µM | – | COc1ccc(/C=C2\Oc3cc(OC)c(OC)c(OC)c3C2=O)cc1O | – | – | –
9 | 0.0002 µM | 0.5 µM | – | COc1ccc(/C=C(\C)C(=O)c2cc(OC)c(OC)c(OC)c2)cc1O | 10 | 83 | 7
10 | 0.59 µM | > 50 µM | – | COc1ccc(-c2cc(=O)c3cc(OC)c(OC)c(OC)c3o2)cc1F | – | – | –
11 | > 50 µM | – | – | COc1ccc(/C=C2\Oc3cc(OC)c(OC)c(OC)c3C2=O)cc1 | – | – | –
12 | > 50 µM | – | – | COc1cc2c(c(OC)c1OC)C(=O)/C(=C/c1cc(F)c(OC)c(F)c1)O2 | – | – | –
13 | 0.11 µM | > 50 µM | – | COc1ccc(/C=C2\Oc3c(cc(OC)c(OC)c3OC)C2=O)cc1F | 12 | 77 | 11
14 | 12 µM | > 50 µM | – | COc1cc2c(c(OC)c1OC)C(=O)/C(=C/c1ccc(O)c(O)c1)O2 | 57 | 25 | 18
15 | 22 µM | > 50 µM | – | COc1ccc(-c2cc(=O)c3c(OC)c(OC)c(OC)cc3o2)cc1O | – | – | –
16 | 0.04 µM | 25 µM | 40 µM | COc1ccc(-c2cc(=O)c3cc(OC)c(OC)c(OC)c3o2)cc1O | 52 | 38 | 11

Row | SMILES | IC50 (K562 [1]) | IC50 (Tubulin alpha chain) | IC50 (Tubulin) | Activity (K562 [2]) | Activity (K562 [3]) | Activity (K562 [4])
17 | COc1ccc(-c2cc(=O)c3c(OC)c(OC)c(OC)cc3o2)cc1 | 42 µM | – | – | – | – | –

Source: ChEMBL document CHEMBL1136324, “The total synthesis of an aurone isolated from Uvaria hamiltonii: aurones and flavones as anticancer agents” (Bioorg Med Chem Lett, 2003)
